Measured values reported in ChEMBL document CHEMBL4041462, “Rice Bran Protein as a Potent Source of Antimelanogenic Peptides with Tyrosinase Inhibitory Activity” (J Nat Prod, 2016).
Active and inactive are the calls of the source. The calls are words filed in the database; no cut-off is given here.

What was measured:
[1] = target: T1, Tyrosinase (Mus musculus) (UniProt P11344); experiment: Inhibition of tyrosinase in mouse B16 cells assessed as reduction in melanin production at 500 uM after 3 days relative to control; format: cell-based
T1 sequence (whole entry): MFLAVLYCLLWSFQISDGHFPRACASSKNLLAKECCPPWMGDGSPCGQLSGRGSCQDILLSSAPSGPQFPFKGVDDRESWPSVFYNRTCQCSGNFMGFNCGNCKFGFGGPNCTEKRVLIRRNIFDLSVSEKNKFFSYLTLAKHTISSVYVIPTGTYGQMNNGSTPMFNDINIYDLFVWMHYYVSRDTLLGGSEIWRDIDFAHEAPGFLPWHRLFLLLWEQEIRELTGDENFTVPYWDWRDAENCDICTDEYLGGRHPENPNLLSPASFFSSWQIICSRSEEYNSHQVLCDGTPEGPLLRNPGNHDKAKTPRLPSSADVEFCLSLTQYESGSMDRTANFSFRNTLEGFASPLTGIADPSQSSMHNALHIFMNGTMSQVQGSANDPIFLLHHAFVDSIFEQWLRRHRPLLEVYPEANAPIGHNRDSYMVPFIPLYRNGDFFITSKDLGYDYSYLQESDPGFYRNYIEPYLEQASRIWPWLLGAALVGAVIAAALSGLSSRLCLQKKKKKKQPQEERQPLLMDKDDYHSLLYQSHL
Method in brief: (§1)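 Melanin content: B16 mouse melanoma cells were seeded at 1.5 × 10^4 cells/well and incubated 24 h. They were then exposed for 3 days to 125, 250 or 500 μM peptide in 5% FBS medium. Cells were harvested with 0.25% trypsin/1 mM EDTA, washed in PBS and lysed in 1 M NaOH, 1 h at 60 °C. Absorbance was read at 420 nm. Matched DMSO without peptide served as background.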

[2] = target: T2, Mushroom tyrosinase (Agaricus bisporus) (UniProt O42713+Q00024+C7FF04+C7FF05); experiment: Inhibition of mushroom tyrosinase diphenolase activity at 100 to 500 uM using L-DOPA as substrate
Method in brief: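 Diphenolase: 2.0 mM L-dopa (stock, 100 μL) was mixed with 0.1 M phosphate buffer pH 6.5 and peptide or water, then preincubated 10 min at 30 °C. Mushroom tyrosinase (1320 units/mL stock) was added and dopachrome followed at 475 nm, 30 °C. Residual activity = rate (ΔA475/min) with inhibitor ÷ rate with water × 100. IC50 was estimated manually from inhibition curves. Performed three times.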

[3] = target: T2, Mushroom tyrosinase (Agaricus bisporus); experiment: Inhibition of mushroom tyrosinase monophenolase activity at 100 to 500 uM using L-tyrosine as substrate
Method in brief: (§2)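 Monophenolase: 2.0 mM L-tyrosine (stock, 100 μL) in 0.1 M phosphate buffer pH 6.5 with peptide or water was preincubated 10 min at 30 °C. Mushroom tyrosinase (1320 units/mL stock) was added and absorbance at 475 nm monitored at 30 °C. Lag time was taken by extrapolating the linear dopachrome rise to the x-axis. Residual activity = (1/lag with inhibitor)/(1/lag with water) × 100. IC50 was read manually from curves. Triplicate.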

[4] = target: T1, Tyrosinase (Mus musculus); experiment: Inhibition of tyrosinase in mouse B16 cells assessed as reduction in melanin production at 125 to 500 uM after 3 days; format: cell-based; method in brief: as §1
B16 = experiment: Cytotoxicity against mouse B16 cells assessed as reduction in cell viability at 125 to 500 uM after 3 days by WST1/MTT assay; format: cell-based; conditions: b16, 72 h
Method in brief: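 B16 mouse melanoma cells were grown in Eagle's MEM with Earle's salts, 5% or 10% FBS and 1% penicillin–streptomycin, 37 °C, 5% CO2. They were seeded at 1.0 × 10^3 cells/well and left 24 h. Medium was then replaced with 5% FBS medium containing peptide at 125, 250 or 500 μM. After 3 days, viability was read by WST-1. Matched DMSO without peptide served as background. Three independent experiments; mean ± SD.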

Mushroom tyrosinase = Mushroom tyrosinase (Agaricus bisporus, UniProt O42713+Q00024+C7FF04+C7FF05); experiment: Inhibition of mushroom tyrosinase monophenolase activity using L-tyrosine as substrate; method in brief: as §2

Molecule | inhibition [1] | inhibition [2] | inhibition [3] | inhibition [4] | Activity (B16) | IC50 (Mushroom tyrosinase)
OC[C@H]1O[C@@H](Oc2ccc(O)cc2)[C@H](O)[C@@H](O)[C@@H]1O | Active |  |  |  |  | 
H-DTVHGQW-OH |  | inactive | inactive |  |  | 
H-HGGEGGRPY-OH |  | inactive | Active | inactive | Non-Toxic | 
H-HPTSEVY-OH |  | inactive | Active | inactive | Non-Toxic | 
H-LQPSHY-OH | > 50% | inactive |  |  | Non-Toxic | 156 µM
H-WEAGQDQR-OH |  | inactive | inactive |  |  | 
H-WEEEPEDER-OH |  | inactive | inactive |  |  | 
